Data reported in PubChem BioAssay.
The source made the active and inactive calls. Unless noted, no stated cut-off is given here; in the data, active means inhibition above about 30%; inactive means the rest.

Legend:
[1] = SK-BR-3 cell growth inhibitors, pilot screen, 24 h, human (AID 572;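 active means viability at or below 10% of carrier control in both of two separate runs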;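 further: compound exposure lasted between 18 and 24 h rather than exactly 24 h; 100% = carrier-treated control wells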); details: SK-BR-3 viability, CellTiter-Glo luminescence, at 10 µM, stronger effect = lower value
[2] = HUVEC growth inhibition – cell-based, human, primary screen (AID 575;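 active means viability at or below 30% in both replicate assays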;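 further: 100% = median of untreated cell wells with 0.1% DMSO on each plate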); details: HUVEC proliferation, CellTiter-Glo luminescence, 72 h; at 10 µM; stronger effect = lower value
In short: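 material = primary HUVEC, no more than 12 passages | input = 1250 cells per well | controls = vehicle and MePR control wells | measured by = CTG luminescence | times = 72 h compound incubation | format = collagen-coated 384-well format | read-out = % viability vs DMSO wells | doses = single 10 µM dose, 0.1% DMSO, from 5x medium stock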

[3] = growth inhibitors of H69AR lung tumor, primary screen, human, duplicate replicates (AID 580;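 active means viability at or under a set limit in both replicates, limit being median viability minus 3 SD, cut at about 48% in these data, passing the limit was not always enough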;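 further: 100% = mean luminescence of untreated wells and 0% = no signal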); details: H69AR lung tumor cells viability, ATP luminescence, 72 h; at 10 µM; stronger effect = lower value
[4] = reversal of MRP1-mediated doxorubicin resistance, pilot screen, H69AR cells, doxorubicin co-treatment (AID 601;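 active means viability loss from added drug above about 55%, and viability with drug at most 40%, in both replicates, limit read from the data, passing the limit was not always enough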); details: CellTiter-Glo, 72 h, at 10 µM; for differential viability (reversal): stronger effect = higher value
[5] = 384-well plate pilot, post-Golgi transport modulator project, inhibition of yeast transport mutant growth (AID 636; in the data active means inhibition above about 31%); details: absorbance 615 nm, about 18 h, stronger effect = higher value
[6] = growth suppression of yeast trafficking mutant, preliminary HTS, modulators of trafficking downstream of Golgi apparatus project, 1536-format plate, OD 615 nm (AID 637); details: yeast transport mutant growth, absorbance 615 nm, 18 h; stronger effect = higher value
[7] = H69AR cells + 2 uM doxorubicin, measured here: viability with 2 uM doxorubicin, stronger effect = lower value
[8] = H69AR cells, compound alone cytotoxicity

Row | Compound | viability [1] | viability [2] | viability [3] | differential viability (reversal) ([4]; H69AR cells + 2 uM doxorubicin) | viability [4, 7] [%] | viability [4, 8] [%] | inhibition [5] | inhibition [6]
1 | FC(F)(F)c1ccc(Sc2nnc(-c3cccs3)n2CC2CCCO2)nc1 (stereo not drawn) | 68% (inactive) | 104% (inactive) | 94.5% (inactive) | 6.06% (inactive) | 88.4 | 94.5 | -8.22% (inactive) | 2% (inactive)
2 | C=C1[C@@H](C)C2[C@H](Cc3ccccc3)NC(=O)[C@]23OC(=O)CC[C@H](O)CCC[C@H](C)C/C=C/[C@H]3[C@@H]1O (stereo partly drawn) | 95% (inactive) | 13.1% (active) |  | -16.3% (inactive) | 48.2 | 31.9 | -0.26% (inactive) | 0.67% (inactive)
3 | O=C1NC2c3ccccc3C(=O)N2c2c1cnn2-c1ccccc1 (stereo not drawn) | 98% (inactive) | 80.3% (inactive) |  | -35.4% (inactive) | 86 | 50.6 | 0.68% (inactive) | 0.91% (inactive)
4 | COc1ccc(C)cc1-n1c(N)c(C#N)c(C#N)c1-c1ccc(OC)c(OC)c1OC | 97% (inactive) | 68.7% (inactive) | 72.9% (inactive) |  |  |  | -3.51% (inactive) | -1.31% (inactive)
5 | Cc1cc(C(=O)CSc2nc3ccccc3n2CCC#N)c(C)n1Cc1cccs1 | 58% (inactive) | 110% (inactive) |  | -1.21% (inactive) | 32.9 | 31.7 | -5.41% (inactive) | -3.09% (inactive)
6 | COC(=O)c1ccc(CSc2ncnc3c2nnn3-c2ccc(OC)cc2)o1 | 87.5% (inactive) | 88% (inactive) |  | -10.7% (inactive) | 71.6 | 60.9 | -1.97% (inactive) | 6.07% (inactive)
7 | CCCn1nc(NC(=O)c2cccs2)c2cc3cc(OC)ccc3nc21 | 102% (inactive) | 56.4% (inactive) |  | -18.7% (inactive) | 81.8 | 63.1 | -6.58% (inactive) | 2.58% (inactive)
8 | COc1ccc(C(=O)Nc2ccc(Cl)c(Cl)c2)c(OC)n1 | 93% (inactive) | 83.2% (inactive) |  | -7.11% (inactive) | 47.6 | 40.5 | -8.53% (inactive) | -4.36% (inactive)
9 | Cn1c(=O)cc(OCCCC(=O)Nc2ccc3c(c2)OCCO3)c2ccccc21 | 101% (inactive) | 85.1% (inactive) |  | -5.2% (inactive) | 70.7 | 65.5 | -1.04% (inactive) | -6.39% (inactive)
10 | CC[C@]1(O)CC2CN(CCc3c([nH]c4ccccc34)[C@@](C(=O)OC)(c3cc4c(cc3OC)N(C=O)[C@H]3[C@@](O)(C(=O)OC)[C@H](OC(C)=O)[C@]5(CC)C=CCN6CC[C@]43[C@@H]65)C2)C1 (stereo partly drawn) | 104% (inactive) | 34.6% (inactive) |  | -27% (inactive) | 53.5 | 26.5 | -0.91% (inactive) | -3.67% (inactive)
11 | N#Cc1cc2c(nc1SCC(=O)Nc1sc3c(c1C#N)CCC3)CCCCC2 | 82% (inactive) | 79.5% (inactive) |  | -16.5% (inactive) | 57.4 | 40.9 | -7.84% (inactive) | -8.91% (inactive)
12 | O=C(Nc1ccc2[nH]c3c(c2c1)CCCC3)c1ccco1 | 82% (inactive) | 73.1% (inactive) |  | -3.58% (inactive) | 66.7 | 63.1 | -8.67% (inactive) | -2.73% (inactive)
